Screening results as filed in PubChem BioAssay.
Hits are enriched below; roughly 1.8% of the tested compounds scored in any of these assays.
NPY-Y2 PAM-ag – human NPY-Y2 potentiation or agonism, primary screen | P49146 | cells expressing NPY-Y2, potentiator/agonist read-out | activation, % at 3.6 µM | 220,000 compounds, 0.45% hits; in the data active = activation above about 27%;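 also: cells stimulated with NPY near EC25 plus isoproterenol at EC100; 0% = vehicle plus submaximal agonist and 100% = vehicle plus saturating agonist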
NPY Y1 blocker – NPY-Y1 (human) receptor antagonism; P25929; HEK293-CNG Y1 cells, membrane potential fluorescence; NPY at EC95, then isoproterenol; inhibition, % at 3.6 µM; 200,000 compounds, 1% hits;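 active = inhibition above the campaign mean inhibition of all tested compounds plus 3 SD, cut at about 20% in these data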;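 also: 0% = DMSO wells given NPY plus isoproterenol and 100% = isoproterenol alone without NPY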
Target sequence (P25929 whole entry, looked up): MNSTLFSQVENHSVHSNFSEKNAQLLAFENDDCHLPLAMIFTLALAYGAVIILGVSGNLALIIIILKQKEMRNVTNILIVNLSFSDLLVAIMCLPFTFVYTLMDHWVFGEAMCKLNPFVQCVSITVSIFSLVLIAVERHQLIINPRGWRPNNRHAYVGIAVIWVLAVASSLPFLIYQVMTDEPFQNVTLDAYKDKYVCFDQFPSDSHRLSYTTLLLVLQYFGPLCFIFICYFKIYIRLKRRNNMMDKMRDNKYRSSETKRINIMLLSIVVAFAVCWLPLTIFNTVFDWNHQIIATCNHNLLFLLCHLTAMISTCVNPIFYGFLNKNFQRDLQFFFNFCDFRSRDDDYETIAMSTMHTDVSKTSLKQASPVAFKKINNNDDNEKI
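Material: HEK293 cells with Y1 receptor plus CNG channel; times: compound incubation 1 h at room temperature, readout 45 min post-stimulation; signal: fluorescence, membrane potential probe; read-out basis: fluorescence ratio normalized to % inhibition between controls; benchmarks: full-block control isoproterenol-only wells, zero-block control NPY plus isoproterenol wells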
NPY-Y1 PAM-ag – human NPY-Y1 potentiation or agonism, primary screen. NPY-Y1 expressing cells, potentiator/agonist activation. activation, % at 3.6 µM. 220,000 compounds, 0.37% hits. AID 1304; in the data active = activation above about 33%, passing the limit was not always enough;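 also: cells stimulated with NPY at EC10 then isoproterenol at EC100; 0% = low agonist plus stimulus and 100% = saturating agonist plus stimulus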
NPY-Y2 antag – NPY-Y2 (human) receptor antagonism | AID 793 | NPY-Y2 expressing cells, antagonist mode | 140,000 compounds, 0.99% hits | inhibition, % at 2.7 µM | P49146; in the data active = inhibition above about 17%;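 also: 0% = vehicle with agonist challenge and 100% = reference antagonist with challenge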
* = called active by the depositor; . = not tested or not shown.

SMILES	NPY-Y2 PAM-ag	NPY Y1 blocker	NPY-Y1 PAM-ag	NPY-Y2 antag
CC(=O)ON1C(C)(C)Cc2noc(N)c2C1(C)C	55.0*	2.8	56.2*	-1.9
Cc1ccc(C)c(S(=O)(=O)Nc2nc3ccc(S(N)(=O)=O)cc3s2)c1	-11.8	5.3	-0.6	.
CCOC(=O)Cn1c(=O)oc2cc(S(=O)(=O)NC3CCCc4ccccc43)ccc21 (stereo not given)	37.3*	-11.5	62.6*	0.3
C/C(=N\N=C(/N)SC1CC(=O)N(c2ccc(Br)cc2)C1=O)c1cccs1 (stereo not given)	43.9*	-7.6	44.8*	-4.4
CCc1nc2sc(C#N)c(N)c2c2c1CCCC2	-19.8	49.0*	-76.1	57.5*
COc1ccccc1CC(=O)Nc1ccc(-c2noc(COc3cccc(C)c3C)n2)cc1	-23.0	33.3*	9.9	22.5*
Cc1cc(OCC(O)CN2CCN(C)CC2)ccc1C(C)C (stereo not given)	2.5	5.3	-19.7	-0.4
Cc1ccnc(NC(=O)COc2ccc3oc4c(c3c2)CCCC4)c1	-6.7	21.1*	-30.6	11.2
O=C(Nc1ccccc1N1CCN(c2ccc(F)cc2)CC1)c1ccccc1	-7.3	49.0*	-6.4	29.2*
COC(=O)c1ccc(S(=O)(=O)NCc2ccccn2)n1C	2.7	.	-1.0	.
O=[N+]([O-])c1ccccc1N/N=C/c1c[nH]c2ccccc12	85.8*	-18.2	105.0*	-13.6
CCOC(=O)Cn1c(=O)oc2cc(S(=O)(=O)Nc3c(C)cc(C)cc3C)ccc21	23.7	-7.5	37.9*	0.1
COCCCNC(=O)c1ccc(C(=O)NCCCOC)cc1	1.1	0.6	8.2	0.2
O=c1c2ccc([N+](=O)[O-])cc2ncn1Cc1ccccc1C(F)(F)F	-1.9	4.6	3.5	.
Cc1cccc(C)c1Nc1c(-c2ccc(N3CCOCC3)cc2)nc2cnccn12	70.5*	.	84.5*	.
O=C(Nc1ccccc1)C1C2CCC3C(CCC21)C3(Cl)Cl (stereo not given)	-16.9	20.6*	-0.8	13.8
NNC(=S)Nc1c(Br)cc(F)cc1Br	-22.9	.	-10.0	.
COc1ccc(S(=O)(=O)N2CCOCC2)cc1NC(=O)CN1CCC(Cc2ccccc2)CC1	-33.6	39.8*	-23.5	31.9*
Cc1ccc(-n2nnnc2SCC(=O)Nc2ccccc2N2CCCCC2)cc1C	-4.7	47.6*	9.8	28.0*
COc1ccc(C(CC(=O)c2ccccc2)CC(=O)c2ccccc2)cc1OC	-32.4	17.3	-45.5	.
O=[N+]([O-])c1ccc(N=Nc2c(Cl)cc(O)cc2Cl)cc1	64.9*	.	66.8*	.
CC(C)c1ccc(C2CC(=O)c3cnc(N4CCc5ccccc5C4)nc3C2)cc1 (stereo not given)	6.8	-2.9	11.1	2.2
COc1cc2c(cc1OC)-c1cc(NC3CCCCCC3)nc(=O)n1CC2	-3.1	48.8*	-19.7	42.6*
C(=N\Nc1nc2ccccc2[nH]1)/c1c[nH]c2ccccc12	34.2*	-6.1	43.6*	-0.3
CC(C)Sc1nc2[nH]ncc2c(=O)[nH]1	3.5	-1.2	-7.0	.
SMILES	NPY-Y2 PAM-ag	NPY Y1 blocker	NPY-Y1 PAM-ag	NPY-Y2 antag
Clc1ccc(COn2c(-c3ccccc3)nc3ccccc32)cc1	-77.4	53.6*	-110.9	37.2*
COc1cc(/C=N/NC(=O)c2cccs2)ccc1OCc1ccccc1	-27.2	-0.7	-47.1	3.6
COc1ccccc1CC(=O)Nc1ccc(-c2noc(COc3ccc(Br)cc3)n2)cc1	-8.6	14.7	-8.5	6.6
CCOc1ccc(-c2nc(C#N)c(NCc3ccc4c(c3)OCO4)o2)cc1	-6.0	5.2	-8.3	9.0
COc1cc2c(cc1OC)-c1cc(N3CCCCCC3)nc(=O)n1CC2	-3.0	24.4*	-23.1	32.3*
Cc1nn(-c2ccc(F)cc2)c2sc(C(=O)O)cc12	-25.9	22.9*	-36.3	18.8*
Cc1ccc(NS(=O)(=O)c2ccc(NC(=O)c3cccs3)cc2)c(C)c1	-6.4	-6.6	-5.8	-3.1
CC(C)(C)NC[C@H](O)COc1nsnc1N1CCOCC1	103.6*	-10.7	118.1*	0.9
Cc1ccc(C(C)C)c(OCC(O)CN2CCN(CCO)CC2)c1 (stereo not given)	80.5*	-10.9	101.5*	3.6
Cc1ccc(NC(=S)NCCN(C2CCCCC2)C2CCCC2)cc1	-17.7	13.2	-25.9	.
NC(=O)Cn1c(-c2nonc2N)nc2ccccc21	-15.0	-2.9	5.1	.
Cn1c(N)c(C(=O)COC(=O)CSc2ccc(Cl)cc2)c(=O)n(C)c1=O	-15.2	11.8	-17.0	9.5
